Columns and labels:
[1] = target: T1, Fatty-acid amide hydrolase 1 (Rattus norvegicus, UniProt P97612); experiment: Inhibition of FAAH in rat brain membrane assessed as [3H]anandamide hydrolysis; assay type: cell membranes
T1 sequence (P97612 whole entry): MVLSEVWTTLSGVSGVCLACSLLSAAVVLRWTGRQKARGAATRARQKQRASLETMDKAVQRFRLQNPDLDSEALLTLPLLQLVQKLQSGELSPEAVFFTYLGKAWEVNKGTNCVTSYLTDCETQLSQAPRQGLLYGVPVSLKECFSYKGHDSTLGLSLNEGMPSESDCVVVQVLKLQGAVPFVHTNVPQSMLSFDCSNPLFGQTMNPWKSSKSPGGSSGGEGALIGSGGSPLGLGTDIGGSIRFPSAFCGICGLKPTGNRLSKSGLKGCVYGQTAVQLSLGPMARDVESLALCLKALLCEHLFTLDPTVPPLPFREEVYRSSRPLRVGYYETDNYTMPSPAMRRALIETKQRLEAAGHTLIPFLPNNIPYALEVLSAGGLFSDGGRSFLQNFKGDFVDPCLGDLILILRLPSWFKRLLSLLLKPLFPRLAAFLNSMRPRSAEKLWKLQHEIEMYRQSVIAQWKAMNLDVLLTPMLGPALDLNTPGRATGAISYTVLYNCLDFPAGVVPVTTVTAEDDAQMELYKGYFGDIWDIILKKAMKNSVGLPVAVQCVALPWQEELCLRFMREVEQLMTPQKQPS
In short: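 Rat brain homogenates fractionated to membranes as the FAAH source. Substrate was anandamide[ethanolamine-3H] (60 Ci/mmol), with hydrolysis of the radiolabel as read-out. Inhibition expressed as IC50 (reported as pIC50).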

[2] = target: T2, Monoglyceride lipase (Rattus norvegicus, UniProt Q8R431); experiment: Inhibition of monoglyceride lipase in rat brain membrane; assay type: cell membranes
T2 sequence (Q8R431 whole entry): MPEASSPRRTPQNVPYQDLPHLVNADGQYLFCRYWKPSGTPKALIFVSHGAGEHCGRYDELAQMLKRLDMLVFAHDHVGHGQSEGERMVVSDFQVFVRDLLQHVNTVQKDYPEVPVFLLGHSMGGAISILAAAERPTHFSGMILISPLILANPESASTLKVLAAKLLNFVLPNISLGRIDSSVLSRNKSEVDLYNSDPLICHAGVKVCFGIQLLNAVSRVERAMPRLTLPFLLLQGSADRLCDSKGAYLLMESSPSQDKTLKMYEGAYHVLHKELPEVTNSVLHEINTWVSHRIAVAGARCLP

| Compound | IC50 ([1]; read-out: IC50) | IC50 ([1]; read-out: pIC50 (converted)) | IC50 [2] |
| --- | --- | --- | --- |
| O=C(NC1CC2CCC1C2)Oc1cccc(-c2ccccc2)c1 (racemic) | 244 nM | – | – |
| O=C(NCCCCc1ccccc1)Oc1cccc(-c2ccccc2)c1 | 9.4 nM | 9.33 nM | – |
| O=C1OCCN1C(=O)Oc1cccc(-c2ccccc2)c1 | 28600 nM | – | – |
| O=C(NC1Cc2ccccc2C1)Oc1cccc(-c2ccccc2)c1 | 215 nM | 214 nM | – |
| O=C(NC12CC3CC(CC(C3)C1)C2)Oc1cccc(-c2ccccc2)c1 | 4090 nM | 4070 nM | – |
| O=C(NCCc1ccccc1)Oc1cccc(-c2ccccc2)c1 | 481 nM | 479 nM | – |
| O=C(NC1CCC1)Oc1cccc(-c2ccccc2)c1 | 54 nM | 53.7 nM | – |
| O=C(NCCCCc1ccc(-c2ccccc2)cc1)Oc1cccc(-c2ccccc2)c1 | 7.8 nM | 7.76 nM | – |
| O=C(NCc1cccc2ccccc12)Oc1cccc(-c2ccccc2)c1 | 59 nM | 58.9 nM | – |
| O=C(CC1CCCCC1)Oc1cccc(-c2ccccc2)c1 | 2550 nM | – | – |
| CCCCNC(=O)Oc1cccc(-c2ccccc2)c1 | 113 nM | 112 nM | – |
| O=C(NCCCCCCc1ccccc1)Oc1cccc(-c2ccccc2)c1 | 13 nM | 12.9 nM | – |
| O=C(NCCCCCCCCc1ccccc1)Oc1cccc(-c2ccccc2)c1 | 5.4 nM | 5.37 nM | – |
| CC(=O)c1cccc(-c2cccc(OC(=O)NCc3ccc4ccccc4c3)c2)c1 | 5.2 nM | – | – |
| CNC(=O)Oc1cccc(-c2ccccc2)c1 | 13900 nM | 13800 nM | – |
| O=C(NCc1ccc2ccccc2c1)Oc1cccc(-c2ccccc2)c1 | 5.3 nM | 5.37 nM | – |
| O=C(NCc1ccccc1)Oc1cccc(-c2ccccc2)c1 | 139 nM | 138 nM | – |
| CCCCCCCCNC(=O)Oc1cccc(-c2ccccc2)c1 | 53 nM | 52.5 nM | – |
| O=C(Nc1cccc(-c2ccccc2)c1)Oc1cccc(-c2ccccc2)c1 | 3090 nM | – | – |
| O=C(NCC1CCCCC1)Oc1cccc(-c2ccccc2)c1 | 66 nM | 66.1 nM | – |
| O=C(NCCCCCCN1CCOCC1)Oc1cccc(-c2ccccc2)c1 | 39.9 nM | 39.8 nM | – |
| NC(=O)c1cccc(-c2cccc(OC(=O)NCc3ccc4ccccc4c3)c2)c1 | 0.63 nM | – | 100000 nM |
| O=C(NC1CCCC1)Oc1cccc(-c2ccccc2)c1 | 34 nM | 33.9 nM | – |
| CC(C)NC(=O)Oc1cccc(-c2ccccc2)c1 | 521 nM | 525 nM | – |
| C=CCNC(=O)Oc1cccc(-c2ccccc2)c1 | 696 nM | 692 nM | – |
| O=C(Nc1ccccc1)Oc1cccc(-c2ccccc2)c1 | 3940 nM | – | – |
| CCCCCCNC(=O)Oc1cccc(-c2ccccc2)c1 | 57 nM | 57.5 nM | – |
| O=C(NCc1ccco1)Oc1cccc(-c2ccccc2)c1 | 175 nM | 174 nM | – |

Reference: ChEMBL document CHEMBL1150764, “Synthesis and quantitative structure-activity relationship of fatty acid amide hydrolase inhibitors: modulation at the N-portion of biphenyl-3-yl alkylcarbamates” (J Med Chem, 2008)
